Assay results pooled from the literature.
Lines come from different studies, so protocols differ.
Medium: plasma

The AUC(0-inf) of `CC(C)n1c(Nc2cccnc2)nc2cnc(Nc3ccc(N4CCN(C)CC4)cc3)nc21` is reported as 853 ng·h/mL (male human; oral, 100 mg).
The AUC(0-inf) of `CNC(=O)n1ccc2cc(Oc3ccnc(NC(=O)c4ccc(C5CCN(CCO)CC5)cc4)c3)c(OCCOC)cc21` is reported as 128 ng·h/mL (human; oral, 35 mg, single dose, fasted, healthy volunteers).
With `COc1ccc([C@@H](O)c2cc(-c3ncnc4cc(N5CCOCC5)ccc34)c(F)cc2Cl)nn1` the AUC(0-t) was 14100 ng·h/mL (human; oral, 400 mg, single dose, patients).
The AUC(0-t) of `Cc1ccc(C(=O)Nc2ccc(CN3CCN(C)CC3)c(C(F)(F)F)c2)cc1C#Cc1cnc2[nH]ncc2c1` is reported as 246 ng·h/mL (human; oral, 40 mg, single dose, healthy volunteers).
`Cn1cc(Nc2nc(N)nc(-c3cccc(-n4ccc5cc(C6CC6)cc(F)c5c4=O)c3CO)n2)cn1` has an AUC(0-t) of 11500 ng·h/mL (human; oral, 300 mg, single dose, fasted, healthy volunteers).
`Cl.[2H]C([2H])([2H])CC(=O)c1cnc(NC(=O)C2CC2)cc1Nc1cccc(-c2ncn(C([2H])([2H])[2H])n2)c1OC` gave an AUC of 796 ng·h/mL (human; oral, 10 mg, multiple doses, once daily, steady state).
`CN1CC[C@@H](c2c(O)cc(O)c3c(=O)cc(-c4ccc(C(F)(F)F)cc4Cl)oc23)[C@@H]1CO` has an AUC(0-t) of 3760 ng·h/mL (human; oral, 150 mg, patients).
The AUC(0-inf) of `NC(=S)NN=Cc1ncccc1N` is reported as 1030 ng·h/mL (human; oral, 150 mg).
With `CC[C@H](C)CCCCC(=O)N[C@@H](CCN)C(=O)N[C@H](C(=O)N[C@@H](CCN)C(=O)N[C@H]1CCNC(=O)[C@H]([C@@H](C)O)NC(=O)[C@H](CCN)NC(=O)[C@H](CCN)NC(=O)[C@H](CC(C)C)NC(=O)[C@@H](Cc2ccccc2)NC(=O)[C@H](CCN)NC1=O)[C@@H](C)O` the AUC(0-t) was 19600 ng·h/mL (human; intravenous, 0.75 mg/kg, single dose, infusion).
